Results taken from ChEMBL document CHEMBL4808195, “Discovery of heterocyclic substituted dihydropyrazoles as potent anticancer agents” (Bioorg Med Chem Lett, 2021).
The source made the active and inactive calls. The calls are words filed in the database; no cut-off is given here.

What was measured:
[1] = system: HCC1806; assay: Anticancer activity against human HCC1806 cells assessed as inhibition of cell growth at 10 uM measured by SRB method; type: functional
[2] = system: MDA-MB-231; assay: Anticancer activity against human MDA-MB-231 cells assessed as inhibition of cell growth at 10 uM measured by SRB method; type: functional
[3] = system: NCI-H1975; assay: Anticancer activity against human NCI-H1975 cells assessed as inhibition of cell growth at 10 uM measured by SRB method; type: functional
[4] = system: HCC1806; assay: Anticancer activity against human HCC1806 cells assessed as inhibition of cell proliferation; type: functional, cell-based
[5] = system: HCT-116; assay: Anticancer activity against human HCT-116 cells assessed as inhibition of cell proliferation; type: functional, cell-based
[6] = system: HeLa; assay: Anticancer activity against human HeLa cells assessed as inhibition of cell proliferation; type: functional, cell-based
[7] = system: A549; assay: Anticancer activity against human A549 cells assessed as inhibition of cell proliferation; type: functional, cell-based
[8] = system: HCC1806; assay: Anticancer activity against human HCC1806 cells assessed as inhibition of cell proliferation at 2 to 10 uM measured after 48 hrs by SRB assay; type: functional, cell-based; conditions: dose 2-10 µM
Summary of the method: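 HCC1806 cells were exposed to the compound for 24, 48 and 72 h. Proliferation inhibition rate was read by SRB assay at each time point. Experimental triplicates, shown with SD.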

[9] = system: HCC1806; assay: Cell cycle arrest in human HCC1806 cells assessed as increase in cell population at G2/M phase at 2.5 to 5 uM measured after 12 hrs by flowcytometry method; type: functional, cell-based; conditions: dose 2.5-5 µM
Summary of the method: (§1)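 HCC1806 cells were treated with the compound for 12 h. Cell-cycle distribution was determined by flow cytometry, and the phase fractions were quantified from experimental duplicates with SD.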

[10] = system: HCC1806; assay: Cell cycle arrest in human HCC1806 cells assessed as decrease in cell population at G1 phase at 2.5 to 5 uM measured after 12 hrs by flowcytometry method; type: functional, cell-based; conditions: dose 2.5-5 µM; summary of the method: as §1
[11] = system: HCC1806; assay: Cell cycle arrest in human HCC1806 cells assessed as decrease in cell population at S phase at 2.5 to 5 uM measured after 12 hrs by flowcytometry method; type: functional, cell-based; conditions: dose 2.5-5 µM; summary of the method: as §1
[12] = system: HCC1806; assay: Cell cycle arrest in human HCC1806 cells assessed as increase in p21 accumulation at 2.5 to 5 uM measured after 12 hrs by western blot assay; type: functional, cell-based; conditions: dose 2.5-5 µM
Summary of the method: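 HCC1806 cells were exposed to the compound for 12 h. p21 protein level was detected by immunoblotting, with β-actin as the loading control.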

IC50 [4]: 2.99 µM
IC50 [5]: 3.6 µM
IC50 [6]: 3 µM
IC50 [7]: 3.6 µM
SMILES: CN1CCN(c2ccc(C3=NN(S(=O)(=O)c4ccc(C#N)cc4)C(c4ccc(N(C)C)cc4)C3)cc2)CC1 (configuration not stated)
inhibition at 10 µM [1]: 99.8%
inhibition at 10 µM [2]: 99.8%
inhibition at 10 µM [3]: 100%
Activity [8]: Active
Activity [9]: Active
Activity [10]: Active
Activity [11]: Active
Activity [12]: Active
